# Results from article PMC10259527 (International Journal of Nanomedicine, 2023).
# How the values were obtained:
# [1] = In vivo toxicity in the hepatic AE mouse model; design: species or system C57BL/6J mice; details: oral 100 mg/kg once daily for 30 days; for Histopathology of liver parenchyma surrounding the metacestodes: H&E
# In short: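 Female C57BL/6J mice were infected by portal-vein protoscolex injection. At 3 months, after ultrasound-confirmed metacestode growth, mice (n = 8/group) got oral gavage at 100 mg/kg daily for 30 days, dosed with 0.5% CMC suspensions or CMC alone. Sham-operated uninfected mice got portal saline. Afterwards, retro-orbital blood was drawn under isoflurane. Plasma (2000 g, 15 min, 4°C; stored −20°C) was assayed for ALT/AST on an automatic biochemical analyzer.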
# [2] = Biodistribution by ex vivo fluorescence imaging of major organs; format: in vivo, BALB/c nude mice; details: Cy5.5-labeled, single oral 25 mg/kg, mice
# In short: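 Female BALB/c nude mice, acclimated 1 week and fasted 12 h overnight with water, got one oral dose of 25 mg/kg (by parent mass). Cy5.5-labeled nanoparticles were given in PBS; Cy5.5-labeled free compound as an H2O/DMSO (40:1) suspension. Four mice per group were killed at 2, 4, 6, 8 and 24 h. Heart, liver, lungs, spleen and kidneys were PBS-washed and imaged ex vivo for fluorescence. Liver intensity was quantified (n = 4, mean ± SEM).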
# Cytotoxicity assay = format: cell-based; details: human, HepG2 cells
# In short: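 HepG2 cells were seeded at 5×10^3/well. Treatment ran 48 h at 37°C, 5% CO2: free compound at 10–50 μM, nanoparticle form at 10–100 μM. Controls got vehicle only (0.1% v/v DMSO or deionized water). Viability was read by CCK-8 and normalized to vehicle controls, mean ± SEM.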
# [3] = In vivo pharmacokinetic study; design: species or system BALB/c mice; details: BALB/c, mouse, plasma
# In short: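 BALB/c mice (5–6 weeks, 20 ± 2 g; n = 6 per time point, 3 male + 3 female) got one IV dose (5 mg/kg) or oral gavage (100 mg/kg). Free compound was given in 5% DMSO/10% solutol HS-15/85% (20% hydroxypropyl-β-cyclodextrin in saline). Tail-vein blood was taken at 0.08–48 h and plasma separated at 2000 g, 15 min. Concentrations were measured by LC–MS/MS; parameters came from non-compartmental analysis.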
Decrease of fluorescence intensity in the liver from 8 h to 24 h [2] [%],"AUC(0-inf) ([3]; both, iv, 5 mg/kg) [µM·h]","AUC(0-t) ([3]; both, iv, 5 mg/kg) [µM·h]","Cmax ([3]; both, iv, 5 mg/kg) [µM]","Tmax ([3]; both, iv, 5 mg/kg) [h]","Vd ([3]; both, iv, 5 mg/kg) [L/kg]","clearance ([3]; both, iv, 5 mg/kg) [mL/min/kg]","half-life ([3]; both, iv, 5 mg/kg) [h]","bioavailability ([3]; both, oral, 100 mg/kg) [%]","AUC(0-inf) ([3]; both, po, 100 mg/kg) [µM·h]","AUC(0-t) ([3]; both, po, 100 mg/kg) [µM·h]","Cmax ([3]; both, po, 100 mg/kg) [µM]","Tmax ([3]; both, po, 100 mg/kg) [h]","half-life ([3]; both, po, 100 mg/kg) [h]","half-life ([3]; female, po, 100 mg/kg) [h]","half-life ([3]; male, po, 100 mg/kg) [h]",Structure (SMILES),Histopathology of liver parenchyma surrounding the metacestodes [1],CC50 at 48 h (Cytotoxicity assay) [µM],Liver transaminases (mean ALT and AST values) ([1]; compared to shamed individuals)
–,–,–,–,–,–,–,–,–,–,–,–,–,–,–,–,"CCCSc1ccc2nc(NC(=O)OC)[nH]c2c1 [albendazole, reference compound]","inflammatory infiltrate, fibroplastic proliferation, and hepatocellular necrosis",–,–
49.9,7.6,7.5,2.6,0.083,19,32,7,69.8,128,104,4.4,6,17.5,24.6,10.4,"CCCNCC(O)Cn1c2ccc(Cl)cc2c2cc(Cl)ccc21 (centres unmarked) [Compound H1402, 1-(3,6-dichloro-9H-carbazol-9-yl)-3-(propylamino)propan-2-ol]","inflammatory infiltrate, fibroplastic proliferation, and hepatocellular necrosis",14.9,various degrees of increase
